The source of these data is ChEMBL document CHEMBL4004793, “Spoxazomicin D and Oxachelin C, Potent Neuroprotective Carboxamides from the Appalachian Coal Fire-Associated Isolate Streptomyces sp. RM-14-6” (J Nat Prod, 2017).

Assay [1] relates to Staphylococcus aureus. In words: Antibacterial activity against Staphylococcus aureus ATCC 6538 up to 60 uM after 16 to 48 hrs. Format: functional. In short, it runs like this:
(§1)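 MIC determined after 16−48 h incubation, in triplicate, following earlier published protocols; kanamycin and ampicillin as positive controls for bacteria, amphotericin B for S. cerevisiae. S. aureus, S. enterica and S. cerevisiae strains from ATCC.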

Assay [2] deals with Micrococcus luteus. Briefly: Antibacterial activity against Micrococcus luteus NRRL B-287 up to 60 uM after 16 to 48 hrs. Format: functional. In a few lines:
as §1

Assay [3] deals with Escherichia coli. Briefly: Antibacterial activity against Escherichia coli NRRL B-3708 up to 60 uM after 16 to 48 hrs. Format: functional. In a few lines:
as §1

In assay [4] the test system is A549. Briefly: Cytotoxicity against human A549 cells assessed as decrease in cell viability up to 20 uM after 48 hrs by resazurin assay. Format: functional, cell-based. In a few lines:
(§2)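 A549 non-small-cell lung cells from ATCC, run in triplicate following earlier published protocols; actinomycin D as positive control.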

The subject of assay [5] is Saccharomyces cerevisiae. In words: Antifungal activity against Saccharomyces cerevisiae ATCC 204508 up to 60 uM after 16 to 48 hrs. Format: functional. In short, it runs like this: as §1
Assay [6] deals with Salmonella enterica. In words: Antibacterial activity against Salmonella enterica ATCC 10708 up to 60 uM after 16 to 48 hrs. Format: functional. In short, it runs like this:
as §1

The subject of assay [7] is Hippocampal neurone. Briefly: Neuroprotective activity against EtOH-induced damage in Sprague-Dawley rat hippocampal neuron at 0.01 uM after 48 hrs by propidium iodide uptake assay. Format: functional, cell-based. In a few lines:
(§3)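 Organotypic hippocampal slices from 8-day-old Sprague−Dawley rats in medium with 3.74 μM propidium iodide, with or without 100 mM EtOH plus test agent at varied concentrations, 48 h. Slices then imaged for propidium iodide uptake intensity as a marker of cell damage; post hoc statistical comparison vs control and vs EtOH.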

In assay [8] the test system is Saccharomyces cerevisiae. Briefly: Antifungal activity against Saccharomyces cerevisiae ATCC 204508 after 16 to 48 hrs. Format: functional. In a few lines: as §1
Assay [9] concerns A549. Briefly: Cytotoxicity against human A549 cells assessed as decrease in cell viability after 48 hrs by resazurin assay. Format: functional, cell-based. In short, it runs like this:
as §2
In general terms: The colour change of resazurin is a common sign of viable cells or microbes.

The subject of assay [10] is Salmonella enterica. Briefly: Antibacterial activity against Salmonella enterica ATCC 10708 after 16 to 48 hrs. Format: functional. In short, it runs like this:
as §1

The subject of assay [11] is Staphylococcus aureus. In words: Antibacterial activity against Staphylococcus aureus ATCC 6538 after 16 to 48 hrs. Format: functional. In a few lines:
as §1

The test system of assay [12] is Micrococcus luteus. Briefly: Antibacterial activity against Micrococcus luteus NRRL B-287 after 16 to 48 hrs. Format: functional. In a few lines:
as §1

Assay [13] has as its system HEK293. Briefly: Modulation of unfolded protein response in HEK293 cells after 48 hrs by ASGR-Cluc secretion assay. Particulars: Homo sapiens.
The subject of assay [14] is Hippocampal neurone. In words: Neuroprotective activity against EtOH-induced damage in Sprague-Dawley rat hippocampal neuron at 0.01 to 0.10 uM after 48 hrs by propidium iodide uptake assay. Format: functional, cell-based. In short, it runs like this: as §3
Assay [15] has as its system Hippocampal neurone. In words: Neuroprotective activity against EtOH-induced damage in Sprague-Dawley rat hippocampal neuron after 48 hrs by propidium iodide uptake assay. Format: functional, cell-based. In short, it runs like this: as §3

Converted amounts (≈) assume the structure as drawn. The source made the active and inactive calls. The calls are words filed in the database; no cut-off is given here.

As for `C[C@H](CO)NC(=O)c1ccccc1O`, the outcome in assay [1], in assay [2], in assay [3], in assay [4], in [5] and in [6] was inactive.

As for `NC(=O)[C@@H]1COC(c2ccccc2O)=N1`, the result in assay [7] was Active. For the same molecule, the outcome in assay [1], in assay [2], in assay [3], in assay [4], in assay [5] and in assay [6] was inactive.

Consider `O=C(NC(CO)CO)c1ccccc1O`, for which the result in [1], in assay [2], in assay [3], in assay [4], in assay [5] and in assay [6] was inactive.

As to `COC(=O)C1COC(c2ccccc2O)=N1` (configuration not stated), the result in assay [1], in [2], in assay [3], in assay [4], in assay [5] and in assay [6] was inactive.

With `NC(=O)c1ccc[nH]1`, the outcome in assay [1], in [2], in assay [3], in assay [4], in [5] and in assay [6] was inactive.

For the molecule `CC1=CC(=O)C[C@]2(C)CC[C@@H](C(C)(C)O)C[C@@H]12`, the result in assay [1], in assay [2], in assay [3], in assay [5] and in [6] was inactive.

As to `CO[C@H]1CC[C@H](O[C@@H]2C[C@@H]([C@@H](C)/C=C(\C)C(=O)[C@H](C)C[C@H](C)C(=O)O)O[C@@]3(CC[C@@](C)([C@H]4CC[C@@H](C)[C@@]5(O[C@@H]([C@H]6O[C@@](O)(CO)[C@H](C)C[C@@H]6C)C[C@@H]5C)O4)O3)[C@@H]2C)O[C@@H]1C`, the MIC fell in the range of 0.1 to 3 µM in assay [8]; 0.1 to 3 µM (≈ 0.0851 to 2.55 µg/mL) in assay [10] (Salmonella enterica, ATCC 10708, read-out: MIC); 0.1 to 3 µM (≈ 0.0851 to 2.55 µg/mL) in assay [11] (Staphylococcus aureus, ATCC 6538, read-out: MIC); 0.1 to 3 µM (≈ 0.0851 to 2.55 µg/mL) in assay [12] (Micrococcus luteus, NRRL B-287, read-out: MIC). In addition, in assay [9] (Homo sapiens, A549, 48 h), the IC50 stood at 1200 nM. This molecule also came in with an EC50 in [13] of 38 nM.

As to `CO[C@H]1CC[C@H](O[C@@H]2C[C@@H]([C@@H](C)/C=C(\C)C(=O)[C@H](C)C[C@H](C)C(=O)[O-])O[C@@]3(CC[C@@](C)([C@H]4CC[C@@H](C)[C@@]5(O[C@@H]([C@H]6O[C@@](O)(CO)[C@H](C)C[C@@H]6C)C[C@@H]5C)O4)O3)[C@@H]2C)O[C@@H]1C.[Na+]`, the MIC in assay [8] (Saccharomyces cerevisiae, ATCC 204508, read-out: MIC) is 0.1 to 3 µM; in assay [10], 0.1 to 3 µM; in [11] it was 0.1 to 3 µM; in [12], 0.1 to 3 µM. Besides, the IC50 in [9] (a549) was 1900 nM. In addition, the EC50 in assay [13] was 109 nM.

For the molecule `N[C@@H](COC(=O)c1ccccc1O)C(=O)N[C@@H](CO)C(=O)N[C@H](CCCN(O)C=O)C(=O)NCCC(=O)N[C@@H]1CCCN(O)C1=O`, the outcome in assay [1], in assay [2], in assay [3], in assay [4], in [5] and in [6] was inactive. For the same molecule, the result in assay [14] was Active.

As for `O=CN(O)CCC[C@@H](NC(=O)[C@H](CO)NC(=O)[C@H](CO)NC(=O)c1ccccc1O)C(=O)NCCC(=O)N[C@@H]1CCCN(O)C1=O`, the outcome in assay [1], in assay [2], in assay [3], in [15], in [4] and in assay [5] was inactive. In addition, in assay [6], the result was inactive.

Turning to `C[C@@H](CO)NC(=O)c1ccccc1O`, the outcome in assay [1], in [2], in assay [3], in assay [4], in assay [5] and in [6] was inactive.

Regarding `CC(C)C[C@@H]1NC(=O)[C@H]2C[C@@H](O)CN2C1=O`, the result in [1], in assay [2], in assay [3], in assay [4], in assay [5] and in assay [6] was inactive.

In the case of `NC(=O)Cc1ccccc1`, the outcome in assay [1], in assay [2], in [3], in assay [4], in assay [5] and in assay [6] was inactive.

With `NC(=O)c1ccccc1O`, the outcome in [1], in [2], in assay [3], in assay [4], in assay [5] and in [6] was inactive.

For the molecule `CC(=O)NCCc1ccc(O)cc1`, the outcome in assay [1], in assay [2], in [3], in [4], in assay [5] and in [6] was inactive.

With `O=CN(O)CCC[C@@H](NC(=O)[C@H](CO)NC(=O)[C@@H]1COC(c2ccccc2O)=N1)C(=O)NCCC(=O)N[C@@H]1CCCN(O)C1=O`, the result in assay [1], in assay [2], in assay [3], in assay [15], in assay [4] and in assay [5] was inactive. In addition, the result in assay [6] was inactive.

For the molecule `OC[C@@H]1COC(c2ccccc2O)=N1`, the outcome in assay [1], in [2], in [3], in assay [15], in assay [4] and in assay [5] was inactive. Moreover, the result in [6] was inactive.

As for `CNc1ccc(C(N)=O)cc1`, the result in assay [1], in [2], in assay [3], in assay [4], in assay [5] and in assay [6] was inactive.

Broadly, the MIC is the lowest concentration found to suppress growth. What is called IC50 is the concentration needed to halve the response being measured. As usually defined, the EC50 is the concentration needed to bring the measured effect to its halfway point. Read a low EC50 as higher potency in that assay.
